Measured values pooled from the literature.
Compare with care: the assays were run in different laboratories.
Read-out: cell growth or viability

N.N.[Cl][Pt][Cl] — IC50 (MCF-10A; MTT; 48 h; dark): 34600 nM
N.N.[Cl][Pt][Cl] — inhibition (K562; ATP luminescence; 10 µM; 72 h): 97%
CC(=O)N[C@H]1[C@@H](O[C@@H]2O[C@H](C[C@@H](O)[C@H]3O[C@@H](n4ccc(=O)[nH]c4=O)[C@H](O)[C@@H]3O)[C@H](O)[C@H](O)[C@H]2NC(=O)/C=C/CCCCCCCCCC(C)C)O[C@H](CO)[C@@H](O)[C@@H]1O — IC50 (MCF-10A; WST-1): 250 nM
Cc1ncsc1-c1ccc([C@H](C)NC(=O)[C@@H]2C[C@@H](O)CN2C(=O)[C@@H](c2cc(N3CCC(CN4CCC(OC5CC(Oc6cc(N7C8CCC7CN(c7cc(-c9ccccc9O)nnc7N)C8)ccn6)C5)CC4)CC3)no2)C(C)C)cc1 (some centres unmarked) — IC50 (VCaP; ATP luminescence; 7 days): 4.3 nM
CC[C@H](C)[C@@H]([C@@H](CC(=O)N1CCC[C@H]1[C@H](OC)[C@@H](C)C(=O)N[C@H](C)[C@@H](O)c1ccccc1)OC)N(C)C(=O)[C@@H](NC(=O)[C@@H](NC)C(C)C)C(C)C — IC50 (4T1; CCK-8): 0.294 nM
Cc1ccc(NC(=O)c2ccc(CN3CCN(C)CC3)cc2)cc1Nc1nccc(-c2cccnc2)n1 — viability (K562; MTT; 0.2 µM): 41.6%
CN(C)c1ccc(C(=O)NCCCCCCC(=O)NO)cc1 — viability (OCI-Ly1; ATP luminescence; 0.5 µM; 5 days): 62.3%
CC[C@H](C)[C@@H]([C@@H](CC(=O)N1CCC[C@H]1[C@H](OC)[C@@H](C)C(=O)N[C@H](C)[C@@H](O)c1ccccc1)OC)N(C)C(=O)[C@@H](NC(=O)[C@H](C(C)C)N(C)C(=O)OCc1ccc(NC(=O)[C@H](CCCNC(N)=O)NC(=O)[C@@H](NC(=O)CCOCCOCCOCCOCCC(=O)N[C@@H]2CSSC[C@H](C(=O)O)NC(=O)CNC(=O)[C@@H](CCCNC(=N)N)NC(=O)CNC(=O)[C@@H](C(C)C)NC(=O)CNC(=O)[C@@H](C)NC(=O)[C@@H](CCCNC(=N)N)NC2=O)C(C)C)cc1)C(C)C — IC50 (4T1; resazurin; 24 h): 500 nM
